SMILES strings stand for the structures. ≈ marks a conversion by molar mass, not a printed value. Calls of active or inactive are those of the source.

From ChEMBL document CHEMBL1137747, “Fullerene derivatized s-triazine analogues as antimicrobial agents” (2009) come the findings set out here.

Test [1] deals with Klebsiella pneumoniae. Briefly: Antibacterial activity against Klebsiella pneumoniae at 100 ug/ml by disk diffusion method. It is filed as functional. To be noted: for zone of inhibition at 100 µg/mL: read-out: IZ. In a few lines:
(§1)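 Agar disc diffusion on nutrient agar plates. Inoculum of […] (0.5 McFarland) spread evenly over the agar surface. Whatman filter paper discs, 6.25 mm diameter, dry-heat sterilized at 140 °C for 1 h, soaked in test solution and placed on the agar. Plates inverted and incubated 24 h at 37 °C. Solvent and growth controls and a ciprofloxacin reference run alongside. Inhibition zones measured.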

In a further test the test system is Pseudomonas aeruginosa. Briefly: Antibacterial activity against Pseudomonas aeruginosa at 100 ug/ml by disk diffusion method. It is filed as functional. To be noted: for zone of inhibition at 100 µg/mL: read-out: IZ. In a few lines:
as §1

The subject of the next test is Staphylococcus aureus. Briefly: Antibacterial activity against Staphylococcus aureus at 100 ug/ml by disk diffusion method. The settings on record: read-out: IZ. In kind it is functional. A digest of the protocol: as §1
For orientation: Agar diffusion results depend on both activity and mobility in agar.

Test [2] deals with Bacillus subtilis. Briefly: Antibacterial activity against Bacillus subtilis at 100 ug/ml by disk diffusion method. The settings on record: read-out: IZ. It is filed as functional. A digest of the protocol: as §1
In test [3] the test system is Bacillus pumilus. Briefly: Antibacterial activity against Bacillus pumilus at 100 ug/ml by disk diffusion method. It is filed as functional. To be noted: read-out: IZ. A digest of the protocol: as §1
In a further test the test system is Escherichia coli. Briefly: Antibacterial activity against Escherichia coli at 100 ug/ml by disk diffusion method. In kind it is functional. To be noted: for zone of inhibition at 100 µg/mL: read-out: IZ. A digest of the protocol:
as §1

The subject of test [4] is Bacillus pumilus. Briefly: Antibacterial activity against Bacillus pumilus by broth dilution technique. In general terms: In broth dilution the organism is exposed to a series of concentrations in liquid medium.
Test [5] has as its system Bacillus subtilis. Briefly: Antibacterial activity against Bacillus subtilis by broth dilution technique.
The test system of test [6] is Klebsiella pneumoniae. Briefly: Antibacterial activity against Klebsiella pneumoniae by broth dilution technique.

On to `CNc1nc(NC)nc(N/N=C/c2ccc(C=O)cc2)n1`, for which the zone of inhibition at 100 µg/mL in the test with Klebsiella pneumoniae [1] stood at 14 mm; in the test on Pseudomonas aeruginosa it was 11 mm; in the test on Staphylococcus aureus, 11 mm; in the test with Bacillus subtilis [2], 12 mm; with Bacillus pumilus [3], 10 mm; in the test with Escherichia coli it was 14 mm.
As for `CNc1nc(N)nc(N/N=C/c2ccc(C=O)cc2)n1`, the zone of inhibition at 100 µg/mL in the test with Klebsiella pneumoniae [1] worked out at 15 mm; in the test on Pseudomonas aeruginosa it was 13 mm; in the test with Staphylococcus aureus it was 9 mm; in the test with Bacillus subtilis [2] it was 18 mm; in the test on Bacillus pumilus [3], 13 mm; in the test with Escherichia coli, 15 mm.
The term MIC denotes the smallest concentration in the dilution series that meets the test's criterion for growth inhibition. Consider `O=C(O)c1cn(C2CC2)c2cc(N3CCNCC3)c(F)cc2c1=O` [CIPROFLOXACIN], for which the zone of inhibition at 100 µg/mL in the test on Klebsiella pneumoniae [1] came out at 19 mm; in the test on Pseudomonas aeruginosa, 32 mm; in the test on Staphylococcus aureus it was 22 mm; in the test with Bacillus subtilis [2], 38 mm; in the test with Bacillus pumilus [3] it was 36 mm; in the test with Escherichia coli it was 27 mm. Moreover, the figures for the minimum inhibitory concentration (MIC) in the test with Bacillus pumilus [4], with Bacillus subtilis [5] and against Klebsiella pneumoniae [6] were 0.25 mg/L (≈ 0.754 µM), 0.06 mg/L (≈ 0.181 µM) and 12.5 mg/L (≈ 37.7 µM), respectively.
As to `Nc1nc(N)nc(N/N=C/c2ccc(C=O)cc2)n1`, the “inhibition zone (IZ)” value in the test with Klebsiella pneumoniae [1] is “inactive”. In addition, the zone of inhibition at 100 µg/mL in the test on Pseudomonas aeruginosa is 11 mm; in the test on Staphylococcus aureus, 9 mm; in the test on Bacillus subtilis [2], 16 mm; in the test on Bacillus pumilus [3], 15 mm; in the test on Escherichia coli, 15 mm.
As for `CN(C)c1nc(N/N=C/c2ccc(C=O)cc2)nc(N(C)C)n1`, the “inhibition zone (IZ)” value in the test on Klebsiella pneumoniae [1], in the test with Pseudomonas aeruginosa and in the test on Escherichia coli was “inactive” each time. Further, the zone of inhibition at 100 µg/mL was 9 mm in the test with Staphylococcus aureus, 10 mm in the test on Bacillus subtilis [2] and 10 mm in the test with Bacillus pumilus [3].
Take `CNc1nc(N/N=C/c2ccc(C=O)cc2)nc(N(C)C)n1`: the zone of inhibition at 100 µg/mL with Klebsiella pneumoniae [1] is 12 mm; with Pseudomonas aeruginosa it was 10 mm; in the test with Staphylococcus aureus it was 10 mm; with Bacillus subtilis [2] it was 10 mm; in the test with Bacillus pumilus [3] it was 11 mm; in the test with Escherichia coli it was 12 mm.
